The source made the active and inactive calls. No cut-off for these calls is given here.
Assays:
[1] = molecular target: Plasma kallikrein (Homo sapiens) (UniProt P03952); test: Inhibition of Kallikrein in human plasma at 500 uM by chromogenic substrate hydrolysis assay; assay type: cell-free
[2] = molecular target: Coagulation factor IX (Homo sapiens) (UniProt P00740); test: Inhibition of human FIXa at 500 uM by chromogenic substrate hydrolysis assay
[3] = molecular target: Chymotrypsinogen A (Bos taurus) (UniProt P00766); test: Inhibition of bovine alpha-chymotrypsin at 500 uM by chromogenic substrate hydrolysis assay
Coagulation factor XI [4] = molecular target: T1, Coagulation factor XI (Homo sapiens, UniProt P03951); test: Inhibition of human FXIa using S-2366 as chromogenic substrate preincubated with enzyme for 10 mins followed by substrate addition by spectrophotometric analysis
T1 sequence (P03951 19-387 limits assumed): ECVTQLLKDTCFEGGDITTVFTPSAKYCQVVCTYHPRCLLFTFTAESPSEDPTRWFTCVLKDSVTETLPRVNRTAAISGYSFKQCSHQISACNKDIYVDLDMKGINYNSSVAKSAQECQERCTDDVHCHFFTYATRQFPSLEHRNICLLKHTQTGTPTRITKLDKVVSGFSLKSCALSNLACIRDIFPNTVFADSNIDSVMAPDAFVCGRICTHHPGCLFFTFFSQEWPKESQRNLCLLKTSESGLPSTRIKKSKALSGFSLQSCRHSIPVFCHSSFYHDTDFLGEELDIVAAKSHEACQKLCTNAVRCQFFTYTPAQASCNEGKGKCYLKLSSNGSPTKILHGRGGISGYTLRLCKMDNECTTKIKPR
T1 sequence (P03951 388-625 limits assumed): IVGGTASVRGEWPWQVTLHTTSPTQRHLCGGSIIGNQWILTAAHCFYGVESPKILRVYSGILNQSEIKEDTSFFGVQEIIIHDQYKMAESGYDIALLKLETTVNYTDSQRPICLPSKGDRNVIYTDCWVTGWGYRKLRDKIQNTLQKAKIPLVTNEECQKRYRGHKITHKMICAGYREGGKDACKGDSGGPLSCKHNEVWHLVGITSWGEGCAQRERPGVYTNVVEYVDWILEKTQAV

[5] = molecular target: Prothrombin (Homo sapiens) (UniProt P00734); test: Inhibition of human thrombin at 500 uM by chromogenic substrate hydrolysis assay
[6] = molecular target: Coagulation factor X (Homo sapiens) (UniProt P00742); test: Inhibition of human FXa using methoxycarbonyl-D-cyclohexylglycyl-Gly-Arg-p-nitroanilide as substrate at 500 uM by chromogenic substrate hydrolysis assay
Sequence of Coagulation factor X (Homo sapiens) (P00742 41-179 limits assumed): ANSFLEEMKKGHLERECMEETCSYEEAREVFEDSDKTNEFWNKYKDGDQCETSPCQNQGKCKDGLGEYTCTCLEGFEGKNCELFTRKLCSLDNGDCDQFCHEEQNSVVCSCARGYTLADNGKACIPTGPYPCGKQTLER
Sequence of Coagulation factor X (Homo sapiens) (P00742 235-488 limits assumed): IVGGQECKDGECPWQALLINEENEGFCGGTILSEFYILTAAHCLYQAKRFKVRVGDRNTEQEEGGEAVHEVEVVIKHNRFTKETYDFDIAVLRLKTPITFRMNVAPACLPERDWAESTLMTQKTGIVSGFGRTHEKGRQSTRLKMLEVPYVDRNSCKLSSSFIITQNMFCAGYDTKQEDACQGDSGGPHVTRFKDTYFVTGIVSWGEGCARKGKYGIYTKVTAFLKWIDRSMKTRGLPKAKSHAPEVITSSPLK

[7] = molecular target: T2, Coagulation factor VII (Homo sapiens) (UniProt P08709); test: Inhibition of FVIIa (unknown origin) at 500 uM by chromogenic substrate hydrolysis assay
T2 sequence (whole entry): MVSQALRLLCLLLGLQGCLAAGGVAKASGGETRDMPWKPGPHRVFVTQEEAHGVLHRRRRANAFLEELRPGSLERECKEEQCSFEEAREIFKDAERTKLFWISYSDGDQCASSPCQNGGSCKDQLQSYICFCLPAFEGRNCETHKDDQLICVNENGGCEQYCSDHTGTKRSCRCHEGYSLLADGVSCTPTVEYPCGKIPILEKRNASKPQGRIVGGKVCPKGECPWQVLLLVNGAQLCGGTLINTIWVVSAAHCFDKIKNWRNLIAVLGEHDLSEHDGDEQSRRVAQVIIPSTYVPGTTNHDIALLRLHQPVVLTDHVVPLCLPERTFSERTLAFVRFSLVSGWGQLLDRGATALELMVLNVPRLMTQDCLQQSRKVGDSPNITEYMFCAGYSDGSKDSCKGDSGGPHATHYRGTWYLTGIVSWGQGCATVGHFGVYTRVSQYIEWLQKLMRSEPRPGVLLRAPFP

Bos taurus = organism: Bos taurus; test: Inhibition of bovine trypsin using S-2222 as chromogenic substrate at 500 uM by chromogenic substrate hydrolysis assay
Coagulation factor XI [8] = molecular target: T1, Coagulation factor XI; test: Inhibition of human FXIa using S-2366 as chromogenic substrate preincubated with enzyme for 10 mins followed by substrate addition by spectrophotometric analysis relative to control; design: concentration or dose not given beside the values
How it was run: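 hFXIa (0.765 nM final) preincubated with inhibitor or reference solution for 10 min at 37 °C in pH 7.4 buffer (50 mM Tris-HCl, 150 mM NaCl, 0.1% PEG8000, 0.02% Tween80). S-2366 (345 μM final) then added, and residual activity read on a microplate reader.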

Homo sapiens [9] = organism: Homo sapiens; test: Selectivity for inhibition of human FXIa over FVIIa (unknown origin)
Homo sapiens [10] = organism: Homo sapiens; test: Selectivity for inhibition of human FXIa over human FXa
Homo sapiens [11] = organism: Homo sapiens; test: Selectivity for inhibition of human FXIa over Kallikrein in human plasma; assay type: cell-free
Homo sapiens [12] = organism: Homo sapiens; test: Selectivity for inhibition of human FXIa over human thrombin
[13] = Selectivity for inhibition of human FXIa over bovine alpha-chymotrypsin
[14] = Selectivity for inhibition of human FXIa over bovine trypsin
Homo sapiens [15] = organism: Homo sapiens; test: Selectivity for inhibition of human FXIa over human FIXa

Sequence of Coagulation factor IX (Homo sapiens) (P00740 47-191 limits assumed): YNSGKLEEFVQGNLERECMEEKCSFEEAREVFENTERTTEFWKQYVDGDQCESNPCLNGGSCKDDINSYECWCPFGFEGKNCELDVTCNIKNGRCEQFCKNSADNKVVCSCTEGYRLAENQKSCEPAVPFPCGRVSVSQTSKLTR
Sequence of Coagulation factor IX (Homo sapiens) (P00740 227-461 limits assumed): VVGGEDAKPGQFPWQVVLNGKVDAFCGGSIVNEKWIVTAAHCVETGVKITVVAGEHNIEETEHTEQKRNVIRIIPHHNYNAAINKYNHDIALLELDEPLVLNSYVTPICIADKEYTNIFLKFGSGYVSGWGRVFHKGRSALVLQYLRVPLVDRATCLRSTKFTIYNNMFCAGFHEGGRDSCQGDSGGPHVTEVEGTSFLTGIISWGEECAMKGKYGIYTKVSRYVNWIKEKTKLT
Sequence of Plasma kallikrein (Homo sapiens) (P03952 20-390 limits assumed): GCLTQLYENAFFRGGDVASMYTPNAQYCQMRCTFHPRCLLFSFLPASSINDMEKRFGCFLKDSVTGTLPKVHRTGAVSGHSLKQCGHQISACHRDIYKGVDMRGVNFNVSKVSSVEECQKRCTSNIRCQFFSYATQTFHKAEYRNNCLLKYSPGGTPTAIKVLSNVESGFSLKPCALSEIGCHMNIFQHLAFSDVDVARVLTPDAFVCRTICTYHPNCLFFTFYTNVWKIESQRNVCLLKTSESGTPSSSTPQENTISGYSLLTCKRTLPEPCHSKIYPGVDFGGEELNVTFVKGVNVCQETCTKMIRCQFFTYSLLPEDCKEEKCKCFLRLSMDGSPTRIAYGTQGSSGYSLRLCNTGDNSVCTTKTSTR
Sequence of Plasma kallikrein (Homo sapiens) (P03952 391-638 limits assumed): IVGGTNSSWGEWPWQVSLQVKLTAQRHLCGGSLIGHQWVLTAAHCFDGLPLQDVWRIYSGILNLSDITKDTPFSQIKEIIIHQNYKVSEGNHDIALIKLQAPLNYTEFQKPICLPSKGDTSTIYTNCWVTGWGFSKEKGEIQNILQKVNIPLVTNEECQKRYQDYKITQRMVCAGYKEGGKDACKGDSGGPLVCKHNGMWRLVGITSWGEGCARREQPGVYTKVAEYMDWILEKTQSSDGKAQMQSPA

Row | inhibition (Coagulation factor XI [8]) [%] | Selectivity ratio (Homo sapiens [9]) | Selectivity ratio (Homo sapiens [10]) | Selectivity ratio (Homo sapiens [11]) | Selectivity ratio (Homo sapiens [12]) | Selectivity ratio [13] | Selectivity ratio [14] | Selectivity ratio (Homo sapiens [15]) | Compound | inhibition [1] | inhibition [2] | inhibition [3] | IC50 (Coagulation factor XI [4]) [µM] | inhibition [5] | inhibition [6] | inhibition [7] | inhibition (Bos taurus)
1 | 81 | > 63 | > 63 | > 63 | > 63 | > 63 | > 63 | > 63 | O=c1c2ccccc2nc(-c2ccc(OS(=O)(=O)O)cc2)n1CCCCCCCCn1c(-c2ccc(OS(=O)(=O)O)cc2)nc2ccccc2c1=O | inactive | inactive | inactive | 20 | inactive | inactive | inactive | inactive
2 | 96 | > 63 | > 63 | > 63 | > 63 | > 63 | > 63 | > 63 | O=c1c2ccccc2nc(-c2ccc(OS(=O)(=O)O)cc2)n1CCCCCCCn1c(-c2ccc(OS(=O)(=O)O)cc2)nc2ccccc2c1=O | inactive | inactive | inactive | 23 | inactive | inactive | inactive | inactive
3 | 94 | > 63 | > 63 | > 63 | > 63 | > 63 | > 63 | > 63 | O=c1c2ccccc2nc(-c2cccc(OS(=O)(=O)O)c2)n1CCOCCn1c(-c2cccc(OS(=O)(=O)O)c2)nc2ccccc2c1=O | inactive | inactive | inactive | 401 | inactive | inactive | inactive | inactive
4 | 96 | > 63 | > 63 | > 63 | > 63 | > 63 | > 63 | > 63 | O=c1c2ccccc2nc(-c2cccc(OS(=O)(=O)O)c2)n1CCCCCn1c(-c2cccc(OS(=O)(=O)O)c2)nc2ccccc2c1=O | inactive | inactive | inactive | 89 | inactive | inactive | inactive | inactive
5 | 96 | > 63 | > 63 | > 63 | > 63 | > 63 | > 63 | > 63 | O=c1c2ccccc2nc(-c2cccc(OS(=O)(=O)O)c2)n1C/C=C/Cn1c(-c2cccc(OS(=O)(=O)O)c2)nc2ccccc2c1=O | inactive | inactive | inactive | 415 | inactive | inactive | inactive | inactive
6 | 93 | > 63 | > 63 | > 63 | > 63 | > 63 | > 63 | > 63 | O=c1c2ccccc2nc(-c2cccc(OS(=O)(=O)O)c2)n1Cc1ccccc1Cn1c(-c2cccc(OS(=O)(=O)O)c2)nc2ccccc2c1=O | inactive | inactive | inactive | 94 | inactive | inactive | inactive | inactive

More lines, now with the values behind:

Row | Compound | inhibition (Coagulation factor XI [8]) [%] | Selectivity ratio (Homo sapiens [9]) | Selectivity ratio (Homo sapiens [10]) | Selectivity ratio (Homo sapiens [11]) | Selectivity ratio (Homo sapiens [12]) | Selectivity ratio [13] | Selectivity ratio [14] | Selectivity ratio (Homo sapiens [15]) | inhibition [1] | inhibition [2] | inhibition [3] | IC50 (Coagulation factor XI [4]) [µM] | inhibition [5] | inhibition [6] | inhibition [7] | inhibition (Bos taurus)
7 | O=c1c(OS(=O)(=O)O)c(-c2ccc(OS(=O)(=O)O)c(OS(=O)(=O)O)c2)oc2cc(OS(=O)(=O)O)cc(OCc3cn(CCCCCCCn4c(-c5ccc(OS(=O)(=O)O)cc5)nc5ccccc5c4=O)nn3)c12 |  |  |  |  |  |  |  |  | inactive | inactive | inactive | 139 | inactive | inactive | inactive | inactive
8 | O=c1c2ccccc2nc(-c2ccc(OS(=O)(=O)O)cc2)n1CCCCCCCn1cc(Cn2c(-c3ccc(OS(=O)(=O)O)cc3)nc3ccccc3c2=O)nn1 | 103 | > 63 | > 63 | > 63 | > 63 | > 63 | > 63 | > 63 | inactive | inactive | inactive | 51 | inactive | inactive | inactive | inactive
9 | O=c1c2ccccc2nc(-c2ccc(OS(=O)(=O)O)cc2)n1CCCCCCCCCCCn1cc(Cn2c(-c3ccc(OS(=O)(=O)O)cc3)nc3ccccc3c2=O)nn1 | 98 | > 63 | > 63 | > 63 | > 63 | > 63 | > 63 | > 63 | inactive | inactive | inactive | 30 | inactive | inactive | inactive | inactive
10 | O=c1c(OS(=O)(=O)O)c(-c2ccc(OS(=O)(=O)O)c(OS(=O)(=O)O)c2)oc2cc(OS(=O)(=O)O)cc(OCc3cn(CCCCCCCCCn4c(-c5ccc(OS(=O)(=O)O)cc5)nc5ccccc5c4=O)nn3)c12 |  |  |  |  |  |  |  |  | inactive | inactive | inactive | 37 | inactive | inactive | inactive | inactive
11 | O=c1c2ccccc2nc(-c2ccc(OS(=O)(=O)O)cc2)n1CCCCCCCCCCn1cc(Cn2c(-c3ccc(OS(=O)(=O)O)cc3)nc3ccccc3c2=O)nn1 | 112 | > 63 | > 63 | > 63 | > 63 | > 63 | > 63 | > 63 | inactive | inactive | inactive | 22 | inactive | inactive | inactive | inactive
12 | O=c1c(OS(=O)(=O)O)c(-c2ccc(OS(=O)(=O)O)c(OS(=O)(=O)O)c2)oc2cc(OS(=O)(=O)O)cc(OCc3cn(CCCCCCCCn4c(-c5ccc(OS(=O)(=O)O)cc5)nc5ccccc5c4=O)nn3)c12 |  |  |  |  |  |  |  |  | inactive | inactive | inactive | 133 | inactive | inactive | inactive | inactive
13 | COc1ccc2nc(-c3ccc(OS(=O)(=O)O)cc3)n(CCCCCCn3c(-c4ccc(OS(=O)(=O)O)cc4)nc4ccc(OC)cc4c3=O)c(=O)c2c1 | 95 | > 63 | > 63 | > 63 | > 63 | > 63 | > 63 | > 63 | inactive | inactive | inactive | 35 | inactive | inactive | inactive | inactive
14 | O=c1c(OS(=O)(=O)O)c(-c2ccc(OS(=O)(=O)O)c(OS(=O)(=O)O)c2)oc2cc(OS(=O)(=O)O)cc(OCc3cn(CCCCCCCCCCn4c(-c5ccc(OS(=O)(=O)O)cc5)nc5ccccc5c4=O)nn3)c12 |  |  |  |  |  |  |  |  | inactive | inactive | inactive | 51 | inactive | inactive | inactive | inactive

Source: ChEMBL document CHEMBL5244263, “Studies on fragment-based design of allosteric inhibitors of human factor XIa” (Bioorg Med Chem, 2020)
